Compound activity as filed in PubChem.
Compounds with a hit are over-represented: about 2.9% of the library has one in this group of screens.
HTRA1 inhibitor – blocks human HTRA1 serine peptidase | Q92743 | recombinant HTRA1, FP-rhodamine activity-based probe, fluorescence polarization | inhibition, % at 5.96 µM | 0.5% of 340,000 active; in the data active means inhibition above about 36%
ABHD4 inh – inhibits mouse alpha/beta hydrolase domain 4. Q8VD66. purified mABHD4, FP-Rh probe fluorescence polarization. inhibition, % at 8.92 µM. 0.54% of 370,000 active. AID 720543;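 active means inhibition exceeding the mean over every tested compound plus 3 SD, cut at about 30% in these data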
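system = mouse ABHD4 enzyme, wild type | medium = HEPES pH 7.0, NaCl, Pluronic buffer | also added = FP-Rh probe | incubation = Enzyme–compound pre-incubation 45 min, then probe 60 min, both 25 °C | technique = fluorescence polarization, excitation 525 nm, emission 598 nm, BODIPY TMR filters | controls = S159A mutant high control, sample median low control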
TCR-CD3 inh – blocks the human TCR-CD3 interaction; TAMRA-labeled TCR probe fluorescence, biochemical; inhibition, % at 9.4 µM; 0.37% of 360,000 active; in the data active means inhibition above about 19%;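 further: recombinant mutant TCR 2C K166C tagged with TAMRA read by polarization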
PAD4 FP inh – blocks human protein arginine deiminase 4. AID 485272. recombinant PAD4, RCA probe fluorescence polarization. inhibition, % at 6.36 µM. 0.41% of 330,000 active. Q9UM07;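 active means percent inhibition above a cutoff equal to the mean of all tested compounds plus 3 SD, cut at about 15% in these data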
Target sequence (Q9UM07 whole entry, looked up): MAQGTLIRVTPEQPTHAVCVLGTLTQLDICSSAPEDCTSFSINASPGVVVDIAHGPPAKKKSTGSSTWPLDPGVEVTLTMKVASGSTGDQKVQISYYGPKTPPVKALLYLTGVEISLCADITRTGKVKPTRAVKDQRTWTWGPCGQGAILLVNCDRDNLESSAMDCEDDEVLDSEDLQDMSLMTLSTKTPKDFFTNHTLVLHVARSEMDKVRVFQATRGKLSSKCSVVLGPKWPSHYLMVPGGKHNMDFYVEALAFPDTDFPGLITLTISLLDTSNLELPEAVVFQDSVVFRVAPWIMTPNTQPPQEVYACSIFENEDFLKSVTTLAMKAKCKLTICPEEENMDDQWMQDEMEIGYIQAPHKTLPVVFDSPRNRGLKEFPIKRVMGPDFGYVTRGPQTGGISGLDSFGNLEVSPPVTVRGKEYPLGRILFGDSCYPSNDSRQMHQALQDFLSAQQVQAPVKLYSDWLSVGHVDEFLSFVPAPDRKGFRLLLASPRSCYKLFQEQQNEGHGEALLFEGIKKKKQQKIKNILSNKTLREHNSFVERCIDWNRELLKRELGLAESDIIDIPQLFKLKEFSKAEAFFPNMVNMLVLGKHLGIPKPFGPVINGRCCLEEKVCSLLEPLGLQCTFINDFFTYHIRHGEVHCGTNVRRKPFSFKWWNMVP
SIAE primary – human SIAE inhibition, primary screen; Q9HAT2; SIAE FP-Rh probe binding, fluorescence polarization; inhibition, % at 9.66 µM; 0.69% of 370,000 active;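 active means inhibition above a cutoff: mean of compounds within the control limits plus 3 SD of those, cut at about 17% in these data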
PRMT1 inh – PRMT1 (human) inhibition, primary screen; Q99873; recombinant PRMT1, activity-based probe fluorescence polarization; inhibition, % at 2.79 µM; 1.3% of 370,000 active; AID 652257;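 active means inhibition above about 21% made by adding two undisclosed values, limit read from the data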
Large screens that a line does not name were inactive.

CCc1cccc(C)c1NC(=O)COC(=O)c1c2c(nc3ccccc13)/C(=C\c1cccs1)CCC2	none
CCOC(=O)CC[C@H]1CC[C@]2(CCCN(C(=O)c3ccco3)C2)O1	none (no result: HTRA1 inhibitor, TCR-CD3 inh, PAD4 FP inh)
Cc1ccc(C(=O)NNC(=O)c2nn(-c3ccc(F)cc3)ccc2=O)cc1	none
CCCc1ccc(-c2cc(NC(=O)Cc3c(C)[nH]c4ccccc34)ccc2N(C)c2cccnc2)cc1	ABHD4 inh 37.2 (no result: HTRA1 inhibitor, PAD4 FP inh)
CC(C)[C@H]1COc2c3ccccc3nn21	none (no result: HTRA1 inhibitor, TCR-CD3 inh, PAD4 FP inh)
Cc1ccc(-c2csc(=S)[nH]2)cc1	PRMT1 inh 22.4
CN1CC=C2C(C#N)=C(N)C(C#N)(C#N)C(CCc3ccccc3)C2C1 (stereo not given)	none (no result: ABHD4 inh, TCR-CD3 inh, SIAE primary, PRMT1 inh)
COC(=O)[C@]12C[C@H](CC(=O)NCCCCc3ccccc3)C(=O)N(CCC3=CCCCC3)C1=C[C@H](C(C)(C)C)O[C@@H]2C	none (no result: HTRA1 inhibitor, PAD4 FP inh)
CC(=O)ON=C1C=CC(=C(C#N)c2ccccc2)C=C1	PRMT1 inh 23.9 (no result: HTRA1 inhibitor, PAD4 FP inh)
Cc1ccc(NC(=S)/C(C#N)=C2/Nc3ccccc3S2)cc1	ABHD4 inh 63.4 (no result: PAD4 FP inh)
O=[N+]([O-])c1cc(CN2CCCC2)c2cccnc2c1O	HTRA1 inhibitor 54.4 (no result: ABHD4 inh, TCR-CD3 inh, SIAE primary, PRMT1 inh)
Cn1nnc2sc3c(c2c1=O)CCCC3	PRMT1 inh 22.4
Cc1c(Cl)cccc1NC(=O)CSc1nncn1-c1ccccn1	PRMT1 inh 24.5
COc1cc(C2C(C#N)=C(N)N(c3ccc(F)cc3)C3=C2S(=O)(=O)CC3)ccc1O (stereo not given)	PRMT1 inh 24.6
CC(C)(C)OC(=O)NCCCC1=CC2=CC(=O)C(C)(OC(=O)C3CCCC3)C(=O)C2=CO1 (stereo not given)	PAD4 FP inh 26.1 (no result: HTRA1 inhibitor, ABHD4 inh, TCR-CD3 inh, SIAE primary, PRMT1 inh)
CN[C@H]1C[C@H]2c3[nH]c4c(-c5ccc6c(c5)OCO6)cccc4c3CCN2C[C@H]1[C@H](C)O	none (no result: HTRA1 inhibitor, TCR-CD3 inh, PAD4 FP inh)
COc1ccc2c(c1)CNC2CS(=O)(=O)NCCc1ccccc1 (stereo not given)	none (no result: HTRA1 inhibitor, TCR-CD3 inh, PAD4 FP inh)
CCCCC1=CC2=CC(=O)C(C)(OC(=O)c3ccc(Cl)nc3)C(=O)C2=CO1 (stereo not given)	PAD4 FP inh 20.4 (no result: HTRA1 inhibitor, ABHD4 inh, TCR-CD3 inh, SIAE primary, PRMT1 inh)
COC(=O)C1CCN(C(=O)CCn2nnc(-c3cccs3)n2)CC1	none (no result: HTRA1 inhibitor, TCR-CD3 inh, PAD4 FP inh)
Cc1nc2sc(C(c3ccco3)N3CCN(C(c4ccccc4)c4ccccc4)CC3)c(O)n2n1 (stereo not given)	PRMT1 inh 23.9
Cc1cc(C(=O)NCc2cccs2)c(C)o1	PRMT1 inh 21.5
CCOc1ccc(-n2c(SCC(=O)Nc3ccc(S(=O)(=O)Nc4nccs4)cc3)nnc2-c2ccc(C(C)(C)C)cc2)cc1	none (no result: HTRA1 inhibitor, TCR-CD3 inh, PAD4 FP inh)
O=c1c2ccccc2sn1-c1cc(S(=O)(=O)N2CCOCC2)ccc1N1CCOCC1	PRMT1 inh 88.4
Cc1csc(NC(=O)c2cc(-c3ccco3)nc3ccccc23)n1	PRMT1 inh 23.5
C[C@@H]1C(=O)N2N=Cc3cc4ccccc4cc3[C@H]2N2N=Cc3cc4ccccc4cc3[C@@H]12	none (no result: HTRA1 inhibitor, TCR-CD3 inh, PAD4 FP inh)
C=CCN1C(=O)/C(=C2/Sc3ccccc3N2CCCS(=O)(=O)O)SC1=S	ABHD4 inh 36.4
CC[n+]1c(/C=C(\C)OC)sc2ccccc21	PRMT1 inh 22.6 (no result: PAD4 FP inh)
O=C(CSc1nnnn1-c1ccc2c(c1)OCCO2)N1CCc2ccccc21	SIAE primary 26.8
Cc1ccc(S(=O)(=O)OCC(=O)Nc2ccc(C(=O)O)c(O)c2)cc1	PRMT1 inh 21.4 (no result: PAD4 FP inh)
Cc1cccc(-n2cnc3c(c2=O)c2nc4ccccc4nc2n3Cc2ccco2)c1	PRMT1 inh 21.3
Cc1cc(O)ccc1Nc1nc2ccccc2nc1Nc1ccc(O)cc1C	SIAE primary 19.9
Cc1nc2sc(C(c3ccco3)N3CCC(C)CC3)c(O)n2n1 (stereo not given)	PRMT1 inh 21.6
COC(=O)C1CN(Cc2ccc(Cl)cc2)CCS(=O)(=O)N1Cc1cn(Cc2ccccc2)nn1 (stereo not given)	none (no result: HTRA1 inhibitor, TCR-CD3 inh, PAD4 FP inh)
O=S1(=O)CC(N2CCCC2)CN1 (stereo not given)	none (no result: HTRA1 inhibitor, TCR-CD3 inh, PAD4 FP inh)
Cc1ccc(-c2cc(-c3ccccc3Cl)c(C#N)c(N)n2)o1	PRMT1 inh 22.0
Fc1ccc2nc(-c3ccc(CN4CCC(c5nc6ccccc6[nH]5)CC4)cc3)c(-c3ccccc3)nc2c1	none (no result: HTRA1 inhibitor, PAD4 FP inh)
c1ccc(-c2nc3c(ccc4ccccc43)[nH]2)nc1	SIAE primary 29.0
CCNC(=O)COC(=O)c1cc(-c2ccco2)nc2ccccc12	PRMT1 inh 38.3
COc1ccc(-c2noc(C3CCCN(C(=O)Nc4cc(C)cc(C)c4)C3)n2)cc1 (stereo not given)	none (no result: HTRA1 inhibitor, TCR-CD3 inh, PAD4 FP inh)
Cc1c(C)n(Cc2ccc(-c3ccccc3C(=O)O)cc2)c2ccc(C(=O)N[C@@H](C)c3ccc(Br)cc3)cc12	none (no result: HTRA1 inhibitor, TCR-CD3 inh, PAD4 FP inh)
COC(=O)C1CN(CCc2ccccc2)CCS(=O)(=O)N1Cc1ccc(C(F)(F)F)cc1 (stereo not given)	none (no result: HTRA1 inhibitor, TCR-CD3 inh, PAD4 FP inh)
Oc1ccccc1CNc1cnc2ccccc2c1	none
Cc1ccc(NC(=S)NNC(=O)CSc2nnc(SCc3cccc4ccccc34)s2)cc1	none (no result: HTRA1 inhibitor, TCR-CD3 inh, PAD4 FP inh)
CC(=O)NC1C(=O)N=C(SCC(=O)NC2CCCCC2)NC1=O (stereo not given)	none
COc1ccc(-n2c(SCC(=O)Nc3cc(C)c(NC(=O)c4ccccc4)cc3OC)nnc2-c2ccccc2F)cc1	none (no result: HTRA1 inhibitor, TCR-CD3 inh, PAD4 FP inh)
CCC(/C=C1\Sc2ccc(OC)cc2N1CC)=C\c1sc2ccc(OC)cc2[n+]1CCCS(=O)(=O)[O-]	PRMT1 inh 61.2
O=C(Nc1ccc2c(c1)OCO2)O[C@@H]1CC[C@@]23CCCN2C(=O)CCC[C@H]3C1	none (no result: HTRA1 inhibitor, TCR-CD3 inh, PAD4 FP inh)
COc1ccc(C2=CSC(/N=C/c3ccc(F)cc3)=NN2)cc1	PRMT1 inh 24.2
CC(C)CNC(=O)OCc1cn(Cc2c(F)cccc2F)nn1	none (no result: HTRA1 inhibitor, TCR-CD3 inh, PAD4 FP inh)
COc1ccc2c3c(cccc13)N(C)N=C2C	PRMT1 inh 47.9
O=S1(=O)c2ccc(N3CCCC3)cc2Oc2ccccc2CN1Cc1cn(Cc2ccc(C(F)(F)F)cc2)nn1	none (no result: HTRA1 inhibitor, TCR-CD3 inh, PAD4 FP inh)
CSc1ccc(C(=S)N2CCCCCC2)cc1	none
CC(C)N1CCCCC(NC(=O)c2cccc(F)c2)C1=O (stereo not given)	none (no result: HTRA1 inhibitor, TCR-CD3 inh, PAD4 FP inh)
Cc1ccc(OC(=O)COc2ccccc2C)c(-n2nc3ccccc3n2)c1	PRMT1 inh 23.6
COC(=O)C(NC(=O)CSc1nc(N)cc(=O)[nH]1)c1ccccc1 (stereo not given)	none
C/C=C/C=C\C(=O)Nc1cccc(C2=NOC3(C2)C[C@@H](C(N)=O)N(C(=O)c2cc([N+](=O)[O-])cc([N+](=O)[O-])c2)C3)c1 (stereo not given in full)	PRMT1 inh 23.2
COCCCn1c(=NC(C)=O)c(C#N)cc2c(=O)n3cccc(C)c3nc21	none (no result: HTRA1 inhibitor)
O=C(N/N=C/c1cc(Br)ccc1O)C(=O)Nc1ccccc1OC(F)(F)C(F)F	HTRA1 inhibitor 45.9
O=C(O)c1cc(-c2ccco2)nc2ccccc12	PRMT1 inh 23.5
O=C1/C(=C/c2cccnc2)SC(=S)N1NS(=O)(=O)c1ccccc1	PRMT1 inh 22.6
COc1cc(C=NN2CCN(C(c3ccccc3)c3ccccc3)CC2)cc(OC)c1OC(C)=O	none (no result: HTRA1 inhibitor, TCR-CD3 inh, PAD4 FP inh)
Oc1c(Cl)cc(CN2CCCCC2)c2cccnc12	HTRA1 inhibitor 46.0 (no result: ABHD4 inh, TCR-CD3 inh, SIAE primary, PRMT1 inh)
